Data set [1] deals with Leishmania donovani. Description: Antileishmanial activity against Leishmania donovani MHOM/IN/00/DEVI promastigotes assessed as inhibition of metabolic activity measured after 72 hrs by MTT assay. It is filed as functional, organism-based. In a few lines:
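L. donovani MHOM/IN/00/DEVI promastigotes grown in Schneider's medium with 20% FCS at 27 °C. Log-phase parasites at 10⁶/mL were exposed in duplicate to serial compound concentrations in DMSO (final <0.5%) for 72 h at 27 °C. MTT was added for 4 h and absorbance read at 570 nm. EC50 from non-linear regression, mean of at least three independent experiments.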
A general note: Tetrazolium assays rely on reduction of a dye to a coloured formazan, in cell work by metabolically active cells.

Data set [2] has as its system Trypanosoma brucei brucei. Put plainly: Antitrypanosomal activity against bloodstream form of Trypanosoma brucei brucei S427 trypomastigotes overexpressing NTR incubated for 72 hrs. Type of data set: functional, organism-based. Particulars: S427, 72 h. In short, it runs like this: (§1)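 Bloodstream-form T. brucei 'single marker' S427 cultured at 37 °C in HMI9-T with 2.5 µg/mL G418. The NTR1-overexpressing line was kept with 2.5 µg/mL phleomycin and induced with 1 µg/mL tetracycline 48 h before testing. Triplicate cultures seeded at 1×10^5 cells/mL with inhibitor. Cell densities counted after 72 h. EC50 from slope-factor equation.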

The test system of data set [3] is Trypanosoma brucei brucei. Description: […] activity against Trypanosoma brucei brucei AnTat 1.9 measured after 74 hrs by Alamar blue assay. It is filed as functional, organism-based. The following applies: AnTat 1.9, 74 h. In a few lines:
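Bloodstream T. b. brucei AnTat 1.9 grown at 37 °C, 5% CO₂ in MEM with Earle's salts plus mercaptoethanol, L-cysteine, bathocuproine sulfate and 20% heat-inactivated horse serum. Seeded at 2000 parasites/100 µL and exposed in duplicate to compounds in DMSO for 69 h. Alamar Blue then added for 5 h, fluorescence read at ex 530/em 590 nm. EC50 by nonlinear regression from three independent experiments.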

In data set [4] the test system is Leishmania donovani. Description: Antileishmanial activity against Leishmania donovani BOB (MHOM/SD/62/1S-CL2D) promastigotes overexpressing NTR2 incubated for 72 hrs by resazurin dye based assay. It is filed as functional, organism-based. In short, it runs like this: (§2)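 Clonal L. donovani LdBOB promastigotes grown at 26 °C in modified M199; NTR1- and NTR2-overexpressing lines maintained with nourseothricin (100 µg/mL). Triplicate 10 mL cultures seeded at 5×10^4 parasites/mL with drug for 72 h; 200 µL aliquots then given 50 µM resazurin, fluorescence (ex 528/em 590 nm) after 4 h more. EC50 from slope-factor equation; experiments repeated at least twice, mean plus standard deviation.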
Background: Resazurin is reduced to fluorescent resorufin, in cell work by metabolically active cells.

Data set [5] deals with Leishmania donovani. Put plainly: Antileishmanial activity against wild type Leishmania donovani BOB (MHOM/SD/62/1S-CL2D) promastigotes incubated for 72 hrs by resazurin dye based assay. It is filed as functional, organism-based. In short, it runs like this: as §2
The nature of data set [6]: Selectivity index, ratio of CC50 for human HepG2 cells to EC50 for Trypanosoma brucei brucei AnTat 1.9. Type of data set: toxicity. The following applies: read-out: Selectivity Index.
The test system of data set [7] is Trypanosoma brucei brucei. Put plainly: Antitrypanosomal activity against bloodstream form of wild type Trypanosoma brucei brucei S427 trypomastigotes incubated for 72 hrs. Type of data set: functional, organism-based. Particulars: S427, 72 h. In a few lines:
as §1

A short description of data set [8]: Cytotoxicity against human HepG2 cells assessed as reduction in cell viability after 72 hrs by MTT assay. It is filed as cell-based.
A short description of data set [9]: Solubility of the compound in aqueous medium at highest dose. It is filed as physicochemical. The following applies: buffer.
Data set [10] relates to Leishmania donovani. Description: Antileishmanial activity against Leishmania donovani BOB (MHOM/SD/62/1S-CL2D) promastigotes overexpressing NTR1 incubated for 72 hrs by resazurin dye based assay. It is filed as functional, organism-based. In short, it runs like this:
as §2

Data set [11] is described as follows: Selectivity index, ratio of CC50 for cytotoxicity against human HepG2 cells to EC50 for antileishmanial activity against Leishmania donovani MHOM/IN/00/DEVI promastigotes. It is filed as toxicity, cell-based. The following applies: read-out: Selectivity Index.
Data set [12] can be described thus: Microsomal stability in CD-1 mouse liver microsomes assessed as half life measured after 40 mins in presence of NADPH by LC-MS/MS analysis. It is filed as ADME, Microsome. In a few lines: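 Female CD-1 mouse microsomes incubated in duplicate at 37 °C in 50 mM phosphate buffer, pH 7.4, with MgCl₂, NADP, glucose-6-phosphate and G6P dehydrogenase. […] Propranolol as reference.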

Data set [13] in a line: Genotoxicity in Salmonella typhimurium at 2.5 mM incubated for 48 hrs by Ames test. It is filed as toxicity. The following applies: salmonella enterica subsp. enterica serovar typhimurium, 2500 µM. In short, it runs like this: (§3)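 Liquid pre-incubation Ames test using S. typhimurium TA97a, TA98, TA100 and TA102 grown overnight in nutrient broth. Cultures were incubated with compound (5-50 mM DMSO stock) and 4% S9 mix for 1 h at 37 °C, then plated in top agar on minimal agar for 48 h at 37 °C in the dark, in duplicate. Positive result: a two-fold rise in revertants over the spontaneous count. Benzo[a]pyrene with S9 as positive control.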
For orientation: In the Ames test, an excess of revertant colonies over the control signals mutagenicity.

The test system of data set [14] is THP-1. Put plainly: Cytotoxicity against human THP-1 cells assessed as reduction in cell viability after 72 hrs by MTT assay. Type of data set: functional. In short, it runs like this:
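THP-1 cells at 5×10⁴ cells/mL in complete RPMI were exposed in duplicate to compounds in DMSO (final <0.5%) for 72 h at 37 °C. MTT at 0.5 mg/mL for 2 h, formazan dissolved in DMSO, absorbance read at 570 nm with 630 nm reference. CC50 from the dose-response curve, mean of three independent experiments.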

Data set [15] in a line: AUC (0 to infinity) in Swiss albino mouse at 100 mg/kg, po. It is filed as ADME, organism-based. Also noted: time infinity, route oral, dose 100 mg/kg. The following applies: in vivo. In a few lines:
(§4)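 Female Swiss mice, 8 weeks, 30-32 g, given a single oral gavage at 100 mg/kg as a suspension in 5% Tween 80/95% carboxymethylcellulose 0.5% in water. Blood (100 µL) was extracted with ACN containing ornidazole as internal standard plus QuEChERS salts, then quantified by positive-ESI LC-MS/MS on a C8 column against whole-blood calibration standards (5 to 1,000 ng/mL).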

In data set [16] the test system is Trypanosoma cruzi. Description: Antitrypanosomal activity against Trypanosoma cruzi trypomastigotes infected in African green monkey Vero cells incubated for 120 hrs measured on day 6 cells followed by trypomastigotes release by haemocytometer-based light microscopy. Type of data set: functional, organism-based. In a few lines: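 Vero cells, grown 2 days, were infected with T. cruzi CL Brener trypomastigotes at 3:1 parasites to host cells. After 24 h, free parasites were washed off and compounds added (0.1 to 25 µM, 2 to 4-fold dilutions) for 120 h at 37 °C. Trypomastigotes released into the medium by day 6 were pelleted and counted by haemocytometer. EC50 by non-linear regression; two independent experiments, each in triplicate.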

Data set [17] can be described thus: Cmax in Swiss albino mouse at 100 mg/kg, po. It is filed as ADME, organism-based. Also noted: route oral, dose 100 mg/kg. The following applies: in vivo. In a few lines: as §4
A short description of data set [18]: Tmax in Swiss albino mouse at 100 mg/kg, po. It is filed as ADME, organism-based. The following applies: in vivo. In a few lines:
as §4

Data set [19] is described as follows: Effective permeability of the compound at pH 7.4 incubated for 4 hrs by PAMPA-BBB assay. It is filed as ADME. The following applies: read-out: permeability. In a few lines: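 Compound diluted from a 20 mM DMSO stock to 100 µM in Prisma HT buffer pH 7.4 and placed in the donor wells. Acceptor membrane coated with BBB-1 lipid, with Brain Sink Buffer in the acceptor wells. Plates incubated 4 h at room temperature without stirring, then read by UV-visible spectra to give Pe. Corticosterone and theophylline served as high and low permeability standards; n=6.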

Data set [20] can be described thus: Genotoxicity in Salmonella typhimurium at 0.25 mM incubated for 48 hrs by Ames test. It is filed as toxicity. The following applies: salmonella enterica subsp. enterica serovar typhimurium, 250 µM. In a few lines:
as §3

Data set [21] concerns HepG2. Put plainly: Genotoxicity in human HepG2 cells assessed as induction of DNA damage at 20 to 30 uM incubated for 2 to 72 hrs by alkaline comet assay. Type of data set: toxicity, cell-based. Particulars: hepg2, 30 µM, dose lower 20 µM, time lower 2 hrs, dose upper 30 µM, time upper 72 hrs. In a few lines: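 HepG2 cells exposed for 2 or 72 h at 20 or 30 µM, then trypsinized and embedded in 0.7% low-melting agarose. Lysis 18 h at 4 °C, pH 10; alkaline electrophoresis (pH >13) for 24 min at 0.8 V/cm. Gels stained with SYBR Gold and imaged. % tail DNA is the median of 50 cells per deposit, three deposits per sample.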

Data set [22] in a line: Thermodynamic solubility of the compound in phosphate buffer at pH 7.4 by shake flask method. Type of data set: physicochemical. Particulars: read-out: Therm_solubility. In a few lines:
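Miniaturized shake-flask method: a 20 mM DMSO stock was diluted into phosphate buffer pH 7.4 (n=3), sonicated and shaken for 24 h at room temperature, then centrifuged. Supernatant was mixed 1:1 with acetonitrile and quantified by UV spectrophotometry at the compound's λmax against a calibration curve.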

Data set [23] addresses Albumin (Homo sapiens, UniProt P02768). Description: Protein binding to human albumin by LC-MS analysis. Type of data set: ADME. The following applies: read-out: PB (converted). In short, it runs like this: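 Plasma spiked with compound was dialysed at 37 °C in triplicate against phosphate buffer pH 7.2 for 4 h at 300 rpm. Both compartments were sampled and quantified by LC-MS using propranolol as internal standard. Unbound fraction taken from the plasma and buffer peak ratios; recovery checked with a non-incubated spiked plasma.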

Data set [24] is described as follows: Half life in Swiss albino mouse plasma at 100 mg/kg, po. It is filed as ADME, organism-based. In a few lines: as §4
Data set [25] is described as follows: Clearance in Swiss albino mouse at 100 mg/kg, po. Type of data set: ADME, organism-based. The following applies: in vivo. In a few lines: as §4

The record followed here is ChEMBL document CHEMBL4765374, “8-Alkynyl-3-nitroimidazopyridines display potent antitrypanosomal activity against both T. b. brucei and cruzi” (Eur J Med Chem, 2020).

Broadly, the EC50 is the concentration giving half of the maximal effect. The CC50 is the concentration at which the toxic effect on the cells reaches its halfway point. As usually defined, the half-life is the time needed for the level to fall by half in the phase considered. A word on the AUC(0-inf): it is total exposure, with the tail of the curve extrapolated. The Cmax is the highest concentration seen after dosing. For orientation: Tmax means the time at which the peak concentration occurs. As a reminder, the CL/F is clearance divided by bioavailability, as obtained after extravascular dosing.

≈ marks a conversion by molar mass, not a printed value. Bounds are passed on as bounds.

Chain of Albumin (P02768 whole entry): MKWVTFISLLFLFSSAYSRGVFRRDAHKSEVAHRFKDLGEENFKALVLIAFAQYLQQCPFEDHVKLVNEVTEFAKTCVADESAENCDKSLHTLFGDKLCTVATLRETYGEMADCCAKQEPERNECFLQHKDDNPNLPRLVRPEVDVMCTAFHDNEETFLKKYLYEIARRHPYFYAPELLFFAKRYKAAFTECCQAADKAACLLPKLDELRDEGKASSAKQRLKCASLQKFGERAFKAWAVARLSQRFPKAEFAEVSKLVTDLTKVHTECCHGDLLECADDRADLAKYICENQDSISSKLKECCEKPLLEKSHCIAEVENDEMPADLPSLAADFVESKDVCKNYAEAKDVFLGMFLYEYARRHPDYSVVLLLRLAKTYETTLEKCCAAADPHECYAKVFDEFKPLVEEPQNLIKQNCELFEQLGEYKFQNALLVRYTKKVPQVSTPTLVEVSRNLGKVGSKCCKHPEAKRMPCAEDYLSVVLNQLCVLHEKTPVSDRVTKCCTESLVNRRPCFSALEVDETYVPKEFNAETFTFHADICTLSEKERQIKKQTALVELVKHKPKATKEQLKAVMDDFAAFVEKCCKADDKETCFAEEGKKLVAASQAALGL

As to `CCC(O)CC#Cc1cc(Cl)cn2c([N+](=O)[O-])c(CS(=O)(=O)c3ccccc3)nc12` (stereo unspecified), the EC50 was 1.6 µM in [1]; 0.0663 µM in data set [2]; 0.04 µM in data set [3]; 8.5 µM in data set [4]; 7.3 µM in data set [5]; 0.2 µM in data set [7]. A half-maximal effect in [10] (EC50) was put at 0.4 µM. In addition, the selectivity ratio in data set [6] is above 1560; in data set [11], above 39.1. Moreover, the cytotoxic concentration (CC50) at 72 h in data set [8] was above 62.5 µM. Also, in data set [9], the solubility result is “Insoluble”.
In the case of `O=[N+]([O-])c1c(CS(=O)(=O)c2ccccc2)nc2c(C#CCCO)cc(Cl)cn12`, the figures for the half-life in data set [12] and in data set [24] were 16 min and 601 min, respectively. For the same compound, the EC50 amounted to 7.4 µM in data set [1]; 0.0265 µM in data set [2]; 1.2 µM in data set [16]; 0.07 µM in data set [3]; 24.5 µM in data set [4]; 21.4 µM in data set [5]. The EC50 in [7] was found to be 0.124 µM; in data set [10], 0.5 µM. For the same compound, the Activity result in [13] was “Toxic”; in [20], “Toxic”; in data set [21], “Non-Toxic”. In [14], the CC50 was above 100 µM. Moreover, the AUC(0-inf) in data set [15] is 1430 ng·h/mL. In addition, the Cmax in data set [17] turned out to be 394 ng/mL. Further, the selectivity ratio in [6] was above 1790; in [11], above 16.9. Moreover, in data set [18], the Tmax is 49.8 min. The CC50 at 72 h in data set [8] is above 125 µM. Moreover, in data set [9], the solubility result is “Insoluble”. Moreover, in [19], the Papp at 4 h was determined as 34.6 ×10⁻⁶ cm/s. Besides, the solubility thermodynamic in data set [22] is 70.7 µM (≈ 29.7 µg/mL). The fraction unbound in data set [23] was 0.015. The same compound showed a CL/F in data set [25] of 0.0407 mL/min.
